RBBP9 inh: blocks human serine hydrolase RBBP9 | recombinant RBBP9, FP-Rh probe fluorescence polarization | inhibition, % at 7.94 µM | O75884 | AID 1515 | 220,000 tested, 0.2% active;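 active = inhibition above the campaign mean of all tested compounds plus 3 SD, cut at about 14% in these data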;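 note: plate controls were DMSO wells with RBBP9 for no effect and wells lacking RBBP9 protein for full effect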
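Assay system: recombinant human RBBP9; Reagent: Serine-hydrolase probe FP-Rh, 375 nM pre-mixing; Doses: 7.94 µM single dose, 0.794% DMSO; Incubation: 30 min then 45 min, 25 °C; Detection: fluorescence polarization (mP), excitation 525 nm, emission 598 nm; Evaluation: percent inhibition from mP, scaled between DMSO and no-protein wells.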
Wee1 stabilizer: inhibitors of human Wee1 degradation; 220,000 tested, 1.2% active; P30291; reporter increase, % at 5 µM; HeLa Luc-Wee1K328M stability, luciferase luminescence; 100% = proteasome inhibitor MG132 effect;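 active = activation above the mean of all tested compounds plus 3 SD, set per screening run, cut at about 8.8% in these data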;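 note: cells exposed to compound for 20 h before luminescence read; 0% = DMSO alone and 100% = MG132 at 30 µM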
Target sequence (P30291 whole entry K328M): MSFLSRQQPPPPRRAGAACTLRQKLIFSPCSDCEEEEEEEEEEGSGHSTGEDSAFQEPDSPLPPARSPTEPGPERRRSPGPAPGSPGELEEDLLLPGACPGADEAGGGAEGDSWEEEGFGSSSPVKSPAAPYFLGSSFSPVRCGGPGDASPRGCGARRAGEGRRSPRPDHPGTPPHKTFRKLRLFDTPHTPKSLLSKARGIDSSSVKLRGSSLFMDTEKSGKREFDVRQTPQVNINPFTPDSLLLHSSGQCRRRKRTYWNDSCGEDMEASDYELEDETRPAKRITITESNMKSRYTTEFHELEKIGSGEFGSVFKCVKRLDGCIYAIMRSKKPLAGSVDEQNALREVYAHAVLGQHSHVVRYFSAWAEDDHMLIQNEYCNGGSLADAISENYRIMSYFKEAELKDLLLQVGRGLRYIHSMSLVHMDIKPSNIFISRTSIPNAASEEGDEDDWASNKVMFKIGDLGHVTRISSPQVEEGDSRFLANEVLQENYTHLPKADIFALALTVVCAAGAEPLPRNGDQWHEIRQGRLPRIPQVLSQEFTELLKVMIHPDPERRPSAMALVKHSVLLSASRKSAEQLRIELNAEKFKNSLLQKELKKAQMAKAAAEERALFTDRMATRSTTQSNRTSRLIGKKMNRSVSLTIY
eIF4E 4G PPI: eIF4E/eIF4G interaction inhibition in translation initiation; TR-FRET eIF4E-eIF4GI(517-606) binding, 2 h; AID 782; inhibition, % at 21.7 µM; 220,000 tested, 0.37% active; P63073+Q04637;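 note: 0% = full FRET control wells and 100% = background wells lacking eIF4GI fragment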
p47phox inh: p47phox (human) inhibition; p47phox/p22phox peptide binding, fluorescence polarization, 2 h; inhibition, % at 24.7 µM; 220,000 tested, 0.53% active; AID 1274;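 note: 0% = p47phox with labelled peptide and 100% = labelled peptide alone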
14-3-3 Bad inh: disrupts binding of bovine 14-3-3 zeta to phospho-Bad peptide | P63103 | TR-FRET 14-3-3zeta/Dy647-pBad peptide displacement, 1 h | inhibition, % at 21.7 µM | 220,000 tested, 0.71% active | AID 781;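 active = inhibition above about 70%, limit read from the data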;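 note: 0% = full 14-3-3 plus peptide FRET controls and 100% = background without 14-3-3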
The depositor's hits bear a star; nt = no result given; + = active, no number; [ ] = dose if it differs, or a comment. Rows were chosen to be rich in hits. Some 2.8% of all compounds tested hit in one or more screens of this group.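 Rule for the calls, unless noted: active = inhibition above about 30% (limit read from the data); inactive = the rest.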

SMILES	RBBP9 inh	Wee1 stabilizer	eIF4E 4G PPI	p47phox inh	14-3-3 Bad inh
CC(Sc1nncn1C)C(=O)NCc1ccc2c(c1)OCO2 (stereo unspecified)	-7	-1	2	-6	3
Cc1nnc(SCC(=O)N2CCCCCC2)n(N)c1=O	-5	-2	-3	5	-9
O=C(Cc1ccc(F)cc1)OCn1nnc2ccccc2c1=O	-8	-3	1	-4	11
Cc1ccc2cc(COC(=O)C3CCCO3)c(=O)[nH]c2c1 (stereo unspecified)	2	0	-4	-2	4
O=C(Nc1nc(-c2cccc([N+](=O)[O-])c2)cs1)C(c1ccccc1)c1ccccc1	-9	-1	-21	-14	-3
COCC(C)NC(=O)c1cc2cccc([N+](=O)[O-])c2[nH]1 (stereo unspecified)	2	1	-5	-2	-7
CCOc1ccc(-c2nnc(SCC(=O)Nc3ccc4c(c3)c3ccccc3n4CC)n2N)cc1	-6	0	-48	28	73*
O=S(=O)(c1ccccc1)N1CCN(c2nnc(-c3ccccc3)c3ccccc23)CC1	-12	9.5*	-1	3	-2
CCOC(=O)CNC(=S)n1cnc(N)n1	-2	3	1	-12	-2
Cc1ccc(C)c(C(=O)COC(=O)c2cccc(N3C(=O)c4c(C)nc5ccccc5c4C3=O)c2)c1	-2	9.0*	1	-42	3
N#Cc1c(NC(=O)c2ccccc2)sc2c1CCC2	-6	11*	-6	-28	-20
C=CCNC(=S)Nc1ccc(C)cc1[N+](=O)[O-]	-6	9.1*	-3	-8	-12
Nc1ccccc1-c1nnc(SCc2ccccc2F)[nH]c1=O	4	-2	33*[fluorescence artefact?]	-13	-6
COc1cccc(C(c2nnnn2Cc2ccc(F)cc2)N2CCC(C(N)=O)CC2)c1OC (stereo unspecified)	-1	1	-10	-9	77*
Cc1ccc(Nc2nnc(-c3ccncc3)s2)c(Br)c1	-1	0	4	-5	5
O=c1cc(-c2ccco2)oc2c1ccc1ccccc12	-6	-2	-3	-19	77*
Cc1cccc2nc(CSc3nc4ccc([N+](=O)[O-])cc4[nH]3)c(Br)n12	3	-3	-4	-13	-8
CCOC(=O)c1cc(-c2ccc(OC)cc2)nn1-c1ccccc1C(=O)O	-3	3	34*	-8	2
CCOc1ccc(NC(=O)c2ccco2)cc1	4	0	4	-9	11
O=C1C2C3C=CC(C3)C2C(=O)N1CCCCN1C(=O)C2C3C=CC(C3)C2C1=O (stereo unspecified)	4	-1	46*	-2	73*
Cc1ccc(C(CC(=O)c2ccc(Cl)cc2)C(=O)O)cc1 (stereo unspecified)	4	-1	0	1	-7
COc1cccc(/C=N/Nc2ncnc3c2[nH]c2ccc(C)cc23)c1OC	5	-2	-10	30	88*
CC1CCCC(C)N1/N=C/c1ccc(C(=O)O)cc1 (stereo unspecified)	-9	5	-6	-3	-8
CC(C)N1CC2=C(OC(N)=C(C#N)C2c2cccnc2)/C(=C/c2cccnc2)C1 (stereo unspecified)	-3	2	10	77*	9
CC1CC(C)CN(CCOc2ccc(Cl)cc2Cl)C1 (stereo unspecified)	-7	0	-4	-18	72*
SMILES	RBBP9 inh	Wee1 stabilizer	eIF4E 4G PPI	p47phox inh	14-3-3 Bad inh
N#CCSc1nnc(-c2ccccc2O)n1Cc1ccccc1	5	11*	-1	1	6
CCN(CC)CCNC(=O)c1ccccn1	-2	16*	5	-6	8
COc1cccc(OC)c1C(=O)N1CCN(Cc2ccc3c(c2)OCO3)CC1	2	0	12	-3	97*[fluorescence artefact?]
CC(=O)C1C(=O)c2c(cccc2[N+](=O)[O-])C1=Nc1cccc(Cl)c1 (stereo unspecified)	8	1	1	-9	3
CC(C)n1c(=O)[nH]c2ccccc21	1	4	7	-4	2
CC(=O)Nc1ccnc(-c2cccnc2)n1	-9	0	86*	-20	0
Cc1ccc(/C=C/C(O)=C2/C(=O)N(C)C3(C)CC2c2ccccc2O3)cc1 (stereo unspecified)	4	-2	97*	0	-11
O=C(COc1ccc(/C=N/NC(=O)c2cc3ccccc3o2)cc1Cl)Nc1ccccc1	-10	-2	-36	20	79*
CCNC(=O)c1ccc2c(c1)C1C3CCC(C3)C1C(c1ccccc1)N2 (stereo unspecified)	-3	-3	3	-8	-7
Cc1ccccc1N/C(=C(/C(Cl)=C(Cl)Cl)[N+](=O)[O-])n1nnc2ccccc21	-3	-2	-7	2	54
Clc1ccc(OCc2cn3cccnc3n2)c2ncccc12	2	11*	nt	-3	nt
COc1cccc(CN2CCN(C(=O)c3cccc4ccccc34)CC2)c1OC	-7	5	nt	11	nt
Cc1ccc2nc(NC(=O)Cc3cccs3)sc2c1	-5	5	4	-6	-2
O=C1OCC2=C1C(c1ccc(F)cc1)CC(=O)N2c1ccccc1 (stereo unspecified)	-1	8.9*	1	2	-1
COCCNC(=O)Cn1cc(C(=S)N2CCOCC2)c2ccccc21	-5	9.8*	3	-5	5
O=C(CCC(=O)Nc1ccccc1)NNS(=O)(=O)c1ccccc1[N+](=O)[O-]	-6	0	3	2	-1
Cc1ccc(CNc2oc(C)nc2C#N)cc1	-8	0	2	-2	89*
NS(=O)(=O)c1ccc(CNC(=S)NC2CC2)cc1	-4	0	1	-1	0
O=S(=O)(c1ccc(Cl)s1)N1CCc2ccccc2C1	-6	-1	-7	-5	0
CCC(=O)Nc1cc(=O)[nH]c2nc(-c3ccc(Cl)cc3)nn12	-7	0	-6	3	8
O=c1c2c(-c3ccccc3)csc2nc2c3ccccc3c(NCCN3CCOCC3)nn12	-10	1	26	74*	43
Cc1nn(-c2ccccc2)c2c1C(c1ccc(F)cc1F)C(C#N)=C(N)O2 (stereo unspecified)	-5	3	-1	-12	-3
O=C(COc1ccc(N2CC(C(=O)O)CC2=O)cc1)Nc1cccc(C(F)(F)F)c1 (stereo unspecified)	-2	1	2	-5	1
Clc1ccccc1-c1ccc(CN2CCN(c3ccccc3)CC2)o1	3	0	-9	9	73*
O=C(CSc1nnc(-c2ccc3c(c2)OCO3)o1)Nc1ncc(Cl)cc1Cl	-5	1	0	-20	-2
CCOc1ccc(C(C)=O)cc1NC(=O)/C=C\C(=O)O	3	-2	4	8	-7
